Results reported in ChEMBL document CHEMBL3352208, “Semisynthetic analogues of toxiferine I and their pharmacological properties at α7 nAChRs, muscle-type nAChRs, and the allosteric binding site of muscarinic M2 receptors” (J Nat Prod, 2014).
pEC50, pIC50, pKi: −log10 of the molar value.

Key:
[1] = Displacement of [3H]epibatidine from Torpedo californica muscle-type nAChR after 90 mins by liquid scintillation counting; format: tissue-based, Tetronarce californica
In short: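 Torpedo californica electric organ membranes, homogenised and washed in HSS, 60−70 μg per sample. Incubated with (±)-[3H]epibatidine for 90 min at 22 °C; (−)-nicotine defined nonspecific binding. Filtered through PEI-soaked GF/B filters and counted by scintillation. […] Mean ± SEM of 3–5 experiments.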

[2] = biological target: T1, Muscarinic acetylcholine receptor M2 (Sus scrofa, UniProt P06199); test: Displacement of [3H]NMS from pig muscarinic M2 receptor after 120 mins by liquid scintillation counting
T1 sequence (P06199 whole entry): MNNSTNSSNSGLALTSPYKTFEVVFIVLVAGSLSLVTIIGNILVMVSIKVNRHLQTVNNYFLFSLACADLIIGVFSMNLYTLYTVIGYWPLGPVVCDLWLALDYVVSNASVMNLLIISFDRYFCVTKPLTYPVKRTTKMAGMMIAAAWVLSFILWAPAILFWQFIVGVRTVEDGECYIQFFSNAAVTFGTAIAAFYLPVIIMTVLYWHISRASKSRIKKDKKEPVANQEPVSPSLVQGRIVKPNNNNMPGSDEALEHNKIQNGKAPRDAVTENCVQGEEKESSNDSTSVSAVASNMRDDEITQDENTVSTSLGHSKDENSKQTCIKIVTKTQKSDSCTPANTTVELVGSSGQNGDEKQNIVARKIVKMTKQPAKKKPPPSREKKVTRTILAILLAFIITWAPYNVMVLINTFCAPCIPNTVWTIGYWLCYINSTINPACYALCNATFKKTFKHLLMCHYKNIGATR

[3] = biological target: T2, Neuronal acetylcholine receptor subunit alpha-7 (Homo sapiens, UniProt P36544); test: Antagonist activity at human alpha7 nAChR expressed in GH3 cells by Ca2+/Fluo-4 assay; format: cell-based; conditions: for pIC50: read-out: IC50; for IC50: read-out: pIC50 (converted)
[4] = biological target: T2, Neuronal acetylcholine receptor subunit alpha-7; test: Ratio of toxiferine-I IC50 to compound IC50 for human alpha7 nAChR expressed in GH3 cells by Ca2+/Fluo-4 assay; format: cell-based

T2 sequence (P36544 whole entry): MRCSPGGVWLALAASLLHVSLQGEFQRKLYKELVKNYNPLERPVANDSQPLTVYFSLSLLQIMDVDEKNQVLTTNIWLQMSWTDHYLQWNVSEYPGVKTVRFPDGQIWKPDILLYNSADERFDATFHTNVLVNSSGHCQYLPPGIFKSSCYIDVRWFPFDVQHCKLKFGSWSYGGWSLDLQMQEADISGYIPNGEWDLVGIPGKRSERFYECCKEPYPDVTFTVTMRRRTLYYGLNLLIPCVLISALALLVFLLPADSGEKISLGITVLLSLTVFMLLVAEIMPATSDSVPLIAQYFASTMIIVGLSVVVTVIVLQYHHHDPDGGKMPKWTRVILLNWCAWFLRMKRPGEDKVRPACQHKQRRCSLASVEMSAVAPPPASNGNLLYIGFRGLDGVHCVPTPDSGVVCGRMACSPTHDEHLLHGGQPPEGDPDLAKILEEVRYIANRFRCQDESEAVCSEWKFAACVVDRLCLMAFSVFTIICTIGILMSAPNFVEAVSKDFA

With C=CC[N@@+]12CC[C@@]34c5ccccc5N5/C=C6/[C@H]7C[C@H]8[C@@]9(CC[N@@+]8(CC=C)C/C7=C/CO)c7ccccc7N(/C=C(/[C@@H](C[C@@H]31)/C(=C\CO)C2)[C@H]54)[C@@H]69 [ALCURONIUM] the pKi [1] was 6.63 and the pEC50 [2] was 8.70.
CC[C@@H]1CN2CC[C@@]34c5ccccc5N5/C=C6/[C@H]7C[C@@H]8N(CC[C@@]89c8ccccc8N(/C=C(/[C@H]1C[C@H]23)[C@H]54)[C@@H]69)C[C@H]7CCO showed a pKi [1] of 6.41, a pEC50 [2] of 6.39 and a pIC50 [3] of 5.66. It also gave an IC50 [3] of 2340 nM.
C[N+]12CC[C@@]34c5ccccc5N5[C@@H]6OC=C7C[N+]8(C)CC[C@]9%10c%11ccccc%11N([C@@H]%11OCC=C(C1)[C@H](C[C@@H]32)[C@@H]%11[C@H]54)[C@H]9[C@H]6[C@H]7C[C@@H]%108 (some centres not stated) showed a pKi [1] of 5.28 and a pEC50 [2] of 8.10.
Molecule C=CC[N+]12CC[C@@]34c5ccccc5N5/C=C6/[C@H]7C[C@H]8[C@@]9(CC[N+]8(CC=C)C[C@H]7CC)c7ccccc7N(/C=C(/[C@@H](C[C@@H]31)[C@H](CC)C2)[C@H]54)[C@@H]69 (some centres not stated) has a pKi [1] of 7.12 and a pEC50 [2] of 7.44.
In the case of CC[C@@H]1C[N+]2(Cc3ccc([N+](=O)[O-])cc3)CC[C@@]34c5ccccc5N5/C=C6/[C@H]7C[C@H]8[C@@]9(CC[N+]8(Cc8ccc([N+](=O)[O-])cc8)C[C@H]7CCO)c7ccccc7N(/C=C(/[C@H]1C[C@@H]32)[C@H]54)[C@@H]69 (some centres not stated), the pKi [1] was 6.54, the pEC50 [2] was 7.49 and the pIC50 [3] was 5.38. For the same molecule, the IC50 [3] was 4170 nM.
For C=CC[N+]12CC[C@@]34c5ccccc5N5[C@@H]6OC=C7C[N+]8(CC=C)CC[C@]9%10c%11ccccc%11N([C@@H]%11OCC=C(C1)[C@H](C[C@@H]32)[C@@H]%11[C@H]54)[C@H]9[C@H]6[C@H]7C[C@@H]%108 (some centres not stated), the pKi [1] was 5.82 and the pEC50 [2] was 7.96.
C[N+]12CC[C@@]34c5ccccc5N5/C=C6/[C@H]7C[C@H]8[C@@]9(CC[N+]8(C)C/C7=C/CO)c7ccccc7N(/C=C(/[C@@H](C[C@@H]31)/C(=C\CO)C2)[C@H]54)[C@@H]69 (some centres not stated) showed a pKi [1] of 7.85 and a pEC50 [2] of 7.02.
Molecule CC[C@@H]1CN2CC[C@@]34c5ccccc5N5/C=C6/[C@H]7C[C@@H]8N(CC[C@@]89c8ccccc8N(/C=C(/[C@H]1C[C@H]23)[C@H]54)[C@@H]69)C[C@H]7CC has a pKi [1] of 6.17, a pEC50 [2] of 6.30 and a pIC50 [3] of 5.48. For the same molecule, the IC50 [3] was 3310 nM.
CC[C@@H]1C[N+]2(Cc3ccc([N+](=O)[O-])cc3)CC[C@@]34c5ccccc5N5/C=C6/[C@H]7C[C@H]8[C@@]9(CC[N+]8(Cc8ccc([N+](=O)[O-])cc8)C[C@H]7CC)c7ccccc7N(/C=C(/[C@H]1C[C@@H]32)[C@H]54)[C@@H]69 (some centres not stated) showed a pKi [1] of 7.09, a pEC50 [2] of 7.31 and a pIC50 [3] of 4.68. It also gave an IC50 [3] of 21400 nM.
CC[C@@H]1C[N+]2(C)CC[C@@]34c5ccccc5N5/C=C6/[C@H]7C[C@H]8[C@@]9(CC[N+]8(C)C[C@H]7CC)c7ccccc7N(/C=C(/[C@H]1C[C@@H]32)[C@H]54)[C@@H]69 (some centres not stated) showed a Ratio IC50 [4] of 10, a pKi [1] of 6.82 and a pEC50 [2] of 6.59. The pIC50 [3] was 6.09 and the IC50 [3] was 813 nM.
For CC[C@@H]1C[N+]2(C)CC[C@@]34c5ccccc5N5/C=C6/[C@H]7C[C@H]8[C@@]9(CC[N+]8(C)C[C@H]7CCO)c7ccccc7N(/C=C(/[C@H]1C[C@@H]32)[C@H]54)[C@@H]69 (some centres not stated), the Ratio IC50 [4] was 10, the pKi [1] was 6.34 and the pEC50 [2] was 6.49. It also gave a pIC50 [3] of 6.23 and an IC50 [3] of 603 nM.
For C=CC[N+]12CC[C@@]34c5ccccc5N5/C=C6/[C@H]7C[C@H]8[C@@]9(CC[N+]8(CC=C)C[C@H]7CCO)c7ccccc7N(/C=C(/[C@@H](C[C@@H]31)[C@H](CC)C2)[C@H]54)[C@@H]69 (some centres not stated), the pKi [1] was 6.60, the pEC50 [2] was 7.92 and the pIC50 [3] was 5.51. The IC50 [3] was 3160 nM.
Molecule C1=C2CN3CC[C@]45c6ccccc6N6[C@@H]7OCC=C8CN9CC[C@]%10%11c%12ccccc%12N([C@H](OC1)[C@@H]([C@H]64)[C@H]2C[C@H]35)[C@H]%10[C@H]7[C@H]8C[C@H]9%11 [CARACURINE V] has a pKi [1] of under 4.00 and a pEC50 [2] of 6.36.
